Calls of active or inactive are those of the source. No cut-off for these calls is given here.
How the values were obtained:
SH-SY5Y [1] = assay: Cytotoxicity against human SH-SY5Y cells assessed as reduction in cell viability at 25 uM incubated for 24 hrs by Celltiter-blue assay; type: cell-based
Method in brief: (§1)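 HepG2 or SH-SY5Y seeded 10×10^3 per well the day before in 1 g/L glucose medium with 2% FBS. Medium replaced with fresh 2% FBS, 1 g/L glucose medium containing compound (25 µM) for 24 h at 37 °C. CellTiter-Blue added for 4 h, fluorescence read at 560/590 nm. Viability given as % of vehicle/untreated cells. Mean ± SEM of ≥3 independent runs.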

HepG2 [2] = assay: Suppression of rotenone-induced ATP depletion in human HepG2 cells assessed as rescue of ATP level at 5 uM incubated for 2 hrs in presence of complex III inhibitor myxothiazol by Celltiter-Glo assay; type: functional, cell-based
Method in brief: (§2)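 HepG2 cells seeded 10×10^3 per well in 1 g/L glucose, 2% FBS medium the day before. Switched to glucose- and FBS-free medium containing 10 µM rotenone, with compound added at the same time, 2 h at 37 °C. ATP read by CellTiter-Glo luminescence, normalized to DMSO cells without rotenone. Mean ± SEM of ≥3 independent runs. Complex III inhibitors, where used, at 50 nM.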

HepG2 [3] = assay: Suppression of rotenone-induced ATP depletion in human HepG2 cells assessed as increase in rescue of ATP level at 0.1 to 1 uM incubated for 2 hrs by Celltiter-Glo assay; type: functional, cell-based; conditions: dose microM 0.1-1, time 2.0 hrs; method in brief: as §2
SH-SY5Y [4] = assay: Cytotoxicity against human SH-SY5Y cells assessed as reduction in cell viability by WST-1 assay; type: cell-based
[5] = Cytotoxicity against C57BL/6J mouse RGC cells assessed as reduction in number of cells at 50 uM incubated for 24 hrs by Hoechst 33342 staining based counting method; type: cell-based
Method in brief: (§3)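 Retinal explants from 6–8 month old female wild-type C57BL/6J mice, enucleated eyes placed in ice-cold HBSS. Explants incubated 24 h ex vivo in pre-warmed Neurobasal A with compounds in 0.1% DMSO, alone for toxicity or with 100 µM rotenone for activity. Hoechst 33342-stained nuclei (and anti-RBPMS-positive RGCs) counted in the central retina ganglion cell layer. Mean ± SEM, 1-way ANOVA with Tukey.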

[6] = Cytotoxicity against human HepG2 cells assessed as cell viability at 25 uM incubated for 24 hrs by Celltiter-blue assay relative to control; type: cell-based; conditions: read-out: Activity; method in brief: as §1
[7] = target: NAD(P)H dehydrogenase [quinone] 1 (Homo sapiens) (UniProt P15559); assay: Substrate activity at NQO1 in human HepG2 cells assessed as reduction in cell viability by WST-1 assay; type: cell-based
HepG2 [8] = assay: Cytotoxicity against human HepG2 cells assessed as reduction in cell viability incubated for 24 hrs by Celltiter-blue assay; type: cell-based; conditions: HepG2, 24 h
RGC = assay: Cytoprotection against rotenone-induced C57BL/6J mouse retinal ganglion cells loss assessed as increase in cell survival at 3 uM incubated for 24 hrs by Hoechst 33342 staining based counting method; type: functional, tissue-based; conditions: in the assay text read “anti-RBPMS antibody staining” for “Hoechst 33342 staining”; method in brief: as §3
HepG2 [9] = assay: Suppression of rotenone-induced ATP depletion in human HepG2 cells assessed as increase in rescue of ATP level at 1 uM incubated for 2 hrs by Celltiter-Glo assay; type: functional, cell-based; method in brief: as §2
[10] = Cytotoxicity against C57BL/6J mouse RGC cells assessed as reduction in number of cells at 100 uM incubated for 24 hrs by Hoechst 33342 staining based counting method; type: cell-based; method in brief: as §3
[11] = Suppression of rotenone-induced ATP depletion in human HepG2 cells assessed as rescue of ATP level incubated for 2 hrs by Celltiter-Glo assay relative to control; type: functional; parameters: concentration or dose not given beside the values; method in brief: as §2
HepG2 [12] = assay: Suppression of rotenone-induced ATP depletion in human HepG2 cells assessed as rescue of ATP level at 5 uM incubated for 2 hrs in presence of NQO1 irreversible inhibitor ES936 by Celltiter-Glo assay; type: functional, cell-based
HepG2 [13] = assay: Suppression of rotenone-induced ATP depletion in human HepG2 cells assessed as rescue of ATP level at 5 uM incubated for 2 hrs in presence of NQO1 inhibitor dicoumarol by Celltiter-Glo assay; type: functional, cell-based
[14] = target: NAD(P)H dehydrogenase [quinone] 1 (Homo sapiens) (UniProt P15559); assay: Substrate activity at NQO1 in human HepG2 cells assessed as reduction in cell viability in presence of NQO1 inhibitor dicoumarol by WST-1 assay; type: cell-based
HepG2 [15] = assay: Cytotoxicity against human HepG2 cells assessed as cell reduction in cell viability at 25 uM incubated for 24 hrs by Celltiter-blue assay; type: cell-based; conditions: hepg2, 24 h; method in brief: as §1
[16] = Suppression of rotenone-induced ATP depletion in human HepG2 cells incubated for 2 hrs by Celltiter-Glo assay; type: functional, cell-based; conditions: HepG2, 2 h; method in brief: as §2
[17] = target: NAD(P)H dehydrogenase [quinone] 1 (Homo sapiens) (UniProt P15559); assay: Substrate activity at recombinant NQO1 (unknown origin) assessed as reduction in NADH level at 20 uM measured for 6 mins by microplate reader analysis
[18] = Cytotoxicity against […] assessed as reduction in cell viability by WST-1 assay; type: cell-based; conditions: r28
SH-SY5Y [19] = assay: Cytotoxicity against human SH-SY5Y cells assessed as reduction in cell viability incubated for 24 hrs by Celltiter-blue assay; type: cell-based
HepG2 [20] = assay: Suppression of rotenone-induced ATP depletion in human HepG2 cells assessed as rescue of ATP level at 5 uM incubated for 2 hrs in presence of complex III inhibitor antimycin by Celltiter-Glo assay; type: functional, cell-based; method in brief: as §2
[21] = Cytoprotection against rotenone-induced C57BL/6J mouse retinal ganglion cells loss assessed as cell survival at 10 uM incubated for 24 hrs by Hoechst 33342 staining based counting method (reference value: 41%); type: functional; conditions: RGC, read-out: Activity; method in brief: as §3
[22] = Suppression of rotenone-induced ATP depletion in human HepG2 cells assessed as rescue of ATP level at 5 uM incubated for 2 hrs by Celltiter-Glo assay relative to control; type: functional; method in brief: as §2
[23] = Cytotoxicity against C57BL/6J mouse RGC cells at 20 uM incubated for 24 hrs by Hoechst 33342 staining based counting method; type: cell-based; method in brief: as §3

Chain of NAD(P)H dehydrogenase [quinone] 1 (Homo sapiens) (P15559 whole entry): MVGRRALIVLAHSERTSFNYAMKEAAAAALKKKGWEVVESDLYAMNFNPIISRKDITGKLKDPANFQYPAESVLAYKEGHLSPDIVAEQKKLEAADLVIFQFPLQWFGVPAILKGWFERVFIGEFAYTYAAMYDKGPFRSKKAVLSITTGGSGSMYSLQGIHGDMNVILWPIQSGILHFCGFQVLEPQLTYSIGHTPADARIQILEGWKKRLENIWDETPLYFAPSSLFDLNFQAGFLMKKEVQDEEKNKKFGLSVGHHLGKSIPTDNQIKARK

With `CSC1=C(Nc2ccc(F)c(C(F)(F)F)c2)C(=O)c2ccccc2C1=O` the Activity (SH-SY5Y [1]) was “Toxic”, the Activity (HepG2 [2]) was “inactive” and the Activity (HepG2 [3]) was “Active”. The Activity (SH-SY5Y [4]) was “Non-Toxic”, the Activity [5] was “Non-Toxic” and the viability at 24 h, 25 µM [6] was 76.9%. For the same molecule, the Activity [7] was “Active”, the IC50 (HepG2 [8]) was 30.5 µM and the Activity (RGC) was “Active”. The Activity (HepG2 [9]) was “Active”, the Activity [10] was “Toxic” and the Activity [11] was 55.7%. For the same molecule, the Activity (HepG2 [12]) was “inactive”, the Activity (HepG2 [13]) was “inactive” and the Activity [14] was “inactive”. For the same molecule, the Activity (HepG2 [15]) was “Toxic”, the EC50 [16] was 0.36 µM and the Activity [17] was “Active”. For the same molecule, the Activity [18] was “Non-Toxic”, the IC50 (SH-SY5Y [19]) was greater than 100 µM and the Activity (HepG2 [20]) was “inactive”.

With `COC1=C(OC)C(=O)C(CCCCCCCCCCO)=C(C)C1=O` [IDEBENONE] the viability at 10 µM [21] was 73%, the Activity (SH-SY5Y [1]) was “Toxic” and the Activity [22] was 70%. The Activity [23] was “Toxic”, the Activity (HepG2 [2]) was “inactive” and the Activity (HepG2 [3]) was “Active”. It also gave a viability at 24 h, 25 µM [6] of 92.8%, an IC50 (HepG2 [8]) of 64.5 µM and an Activity [11] of 44.3%. For the same molecule, the EC50 [16] was 0.94 µM, the IC50 (SH-SY5Y [19]) was 15.9 µM and the Activity (HepG2 [20]) was “inactive”.
